Test results as given in ChEMBL document CHEMBL4428071 (J Med Chem, 2016).
In brackets after ≈: the same amount, converted by molar mass. Activity calls are given as the source filed them. No cut-off for these calls is given here.

Tests used:
[1] = Half life in Sprague-Dawley rat at 1 mg/kg, iv measured up to 8 hrs post dosing; format: ADME, organism-based; details: in vivo
Method in brief: (§1)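 Male Sprague-Dawley rats, 8 weeks old, fasted overnight; iv dosing from a 1 mg/mL solution in 5% DMSO/40% PEG400/55% saline. Jugular-vein blood (~0.2 mL, heparinised) taken at 1, 5, 15, 30 min and 1, 2, 4, 6, 8 h; plasma held at -80 °C until analysis; n=3.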

[2] = Cytotoxicity mouse BA/F3 cells assessed as cell growth inhibition after 72 hrs by cell titer-glo assay; format: cell-based, BaF3
Method in brief: (§2)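 Cells seeded at 3000 per well and exposed to serial compound dilutions for 72 h. Viability read by CellTiter-Glo luminescence and normalised to DMSO controls; mean of three independent measurements. BaF3 lines kept IL-3-free in RPMI 1640/10% FBS after retroviral transduction and puromycin selection. GIST lines grown in DMEM/10% FBS.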

[3] = tested on: Mast/stem cell growth factor receptor Kit (Homo sapiens), P10721 [V559D,V654A]; assay: Inhibition of TEL-fused cKIT V559D/V654A double mutant (unknown origin) expressed in mouse BA/F3 cells assessed as cell growth inhibition after 72 hrs by cell titer-glo assay; format: cell-based; method in brief: as §2
[4] = target: T1, Mast/stem cell growth factor receptor Kit (Homo sapiens, UniProt P10721); assay: Ratio of Imatinib IC50 to compound IC50 for wild type cKIT in human GIST-T1 cells; format: cell-based
[5] = tested on: Mast/stem cell growth factor receptor Kit (Homo sapiens), P10721 [T670I]; assay: Ratio of Imatinib IC50 to compound IC50 for cKIT T670I mutant in human in GIST-5R cells; format: cell-based
[6] = target: Cyclin-dependent kinase-like 3 (Homo sapiens) (UniProt Q8IVW4); assay: Inhibition of partial length human CDKL3 expressed in bacterial expression system assessed as activity remaining at 1 uM by kinome scan assay
[7] = target: Serine/threonine-protein kinase 10 (Homo sapiens) (UniProt O94804); assay: Inhibition of partial length human LOK expressed in bacterial expression system assessed as activity remaining at 1 uM by kinome scan assay
[8] = target: Platelet-derived growth factor receptor beta (Homo sapiens) (UniProt P09619); assay: Inhibition of partial length human PDGFRbeta expressed in bacterial expression system assessed as activity remaining at 1 uM by kinome scan assay
[9] = target: Proto-oncogene tyrosine-protein kinase receptor Ret (Homo sapiens) (UniProt P07949); assay: Inhibition of TEL-fused partial length human RET expressed in mouse BA/F3 cells after 72 hrs by cell titer-glo assay; format: cell-based; method in brief: as §2
[10] = target: Platelet-derived growth factor receptor beta (Homo sapiens) (UniProt P09619); assay: Inhibition of TEL-fused partial length human PDGFRbeta expressed in mouse BA/F3 cells after 72 hrs by cell titer-glo assay; format: cell-based; method in brief: as §2
[11] = target: T1, Mast/stem cell growth factor receptor Kit; assay: Inhibition of wild type cKIT autophosphorylation at Y703 in human GIST-T1 cells at 100 nM after 1 hr by Western blot analysis; format: cell-based
Method in brief: (§3)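 GIST-T1 or GIST-5R cells in DMEM with 10% FBS were treated with serially diluted compound for 1 h. Cells were then lysed and analysed by western blotting.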

[12] = target: T1, Mast/stem cell growth factor receptor Kit; assay: Inhibition of wild type cKIT autophosphorylation at Y719 in human GIST-T1 cells at 100 nM after 1 hr by Western blot analysis; format: cell-based; method in brief: as §3
[13] = target: T1, Mast/stem cell growth factor receptor Kit; assay: Inhibition of wild type cKIT in human GIST-T1 cells assessed as downregulation of AKT phosphorylation at S473 after 1 hr by Western blot analysis; format: cell-based
Method in brief: (§4)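 GIST-T1 cells in DMEM with 10% FBS were exposed to serially diluted compound for 1 h, then lysed. Lysates were analysed by western blot with phospho-specific antibodies against AKT (Ser473), ERK1/2 (Thr202/Tyr204) and S6 ribosomal protein (Ser235/236), each alongside its total protein.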

[14] = target: T1, Mast/stem cell growth factor receptor Kit; assay: Inhibition of wild type cKIT in human GIST-T1 cells assessed as downregulation of S6 phosphorylation at S235/236 after 1 hr by Western blot analysis; format: cell-based; method in brief: as §4
[15] = target: T2, Mast/stem cell growth factor receptor Kit (Homo sapiens, UniProt P10721, T670I); assay: Inhibition of cKIT T670I mutant autophosphorylation at Y703 in human GIST-5R cells at 0.1 to 3 uM after 1 hr by Western blot analysis; format: cell-based; method in brief: as §3
[16] = target: T2, Mast/stem cell growth factor receptor Kit; assay: Inhibition of cKIT T670I mutant in human GIST-5R cells assessed as downregulation of S6 phosphorylation at S235/236 after 1 hr by Western blot analysis; format: cell-based; method in brief: as §3
[17] = target: T2, Mast/stem cell growth factor receptor Kit; assay: Inhibition of cKIT T670I mutant in human GIST-5R cells assessed as downregulation of ERK phosphorylation at T202/204 after 1 hr by Western blot analysis; format: cell-based; method in brief: as §3
[18] = tested on: GISTT1; assay: Induction of apoptosis in human GISTT1 cells assessed as increase in cleaved PARP levels after at 30 nM 24 hrs by Western blot analysis; format: functional, cell-based
Method in brief: (§5)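 GIST-T1 or GIST-5R cells in DMEM with 10% FBS were exposed to serially diluted compound for 24 h. Apoptosis was assessed by western blot with PARP and GAPDH antibodies.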

[19] = species: Homo sapiens; assay: Induction of apoptosis in human GIST5R cells assessed as increase in cleaved PARP levels after 24 hrs by Western blot analysis; format: functional, cell-based; method in brief: as §5
[20] = species: Homo sapiens; assay: Induction of apoptosis in human GIST5R cells assessed as increase in cleaved PARP levels after at 30 nM 24 hrs by Western blot analysis; format: functional, cell-based; method in brief: as §5
[21] = AUC (0 to t) in Sprague-Dawley rat at 1 mg/kg, iv measured up to 8 hrs post dosing; format: ADME, organism-based; set-up: time < 8 hr, dose 1 mg/kg, route intravenous; details: in vivo; method in brief: as §1
[22] = Apparent volume of distribution in Sprague-Dawley rat at 1 mg/kg, iv measured up to 8 hrs post dosing; format: ADME, organism-based; details: in vivo, read-out: Vz; method in brief: as §1
[23] = Apparent clearance in Sprague-Dawley rat at 1 mg/kg, iv measured up to 8 hrs post dosing; format: ADME, organism-based; details: in vivo, read-out: CL(app) (converted); method in brief: as §1
[24] = Solubility of the compound in pure water; format: physicochemical
Method in brief: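 Solubility measured in PBS pH 7.4 and in pure water, reported as µg/mL.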

[25] = tested on: BaF3; assay: Antitumor activity against TEL-fused cKIT T670I mutant expressing mouse BA/F3 cells allografted in nu/nu mouse assessed as tumor growth inhibition at 25 mg/kg, ip administered daily for 10 days; format: functional; details: 240 h, read-out: TGI
Method in brief: (§6)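 Female nu/nu mice, 5 weeks old at purchase, given 1 million BaF3-TEL-cKIT-T670I cells in PBS/Matrigel 1:1 subcutaneously on the right flank. At tumour volume 200–400 mm3, randomised into groups of 7 and dosed IP daily for 10 days (25, 50, 100 mg/kg/d or vehicle: 0.5% methylcellulose/0.4% Tween80 in water). Tumour volume (W2×L/2) and body weight recorded daily.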

[26] = tested on: BaF3; assay: Antitumor activity against TEL-fused cKIT T670I mutant expressing mouse BA/F3 cells allografted in nu/nu mouse assessed as tumor growth inhibition at 50 mg/kg/day, ip administered daily for 10 days; format: functional; details: 240 h, read-out: TGI; method in brief: as §6
[27] = target: T1, Mast/stem cell growth factor receptor Kit; assay: Ratio of imatinib IC50 to compound IC50 for TEL-fused cKIT (unknown origin) expressed in mouse BA/F3 cells; format: cell-based

T1 sequence (P10721 whole entry): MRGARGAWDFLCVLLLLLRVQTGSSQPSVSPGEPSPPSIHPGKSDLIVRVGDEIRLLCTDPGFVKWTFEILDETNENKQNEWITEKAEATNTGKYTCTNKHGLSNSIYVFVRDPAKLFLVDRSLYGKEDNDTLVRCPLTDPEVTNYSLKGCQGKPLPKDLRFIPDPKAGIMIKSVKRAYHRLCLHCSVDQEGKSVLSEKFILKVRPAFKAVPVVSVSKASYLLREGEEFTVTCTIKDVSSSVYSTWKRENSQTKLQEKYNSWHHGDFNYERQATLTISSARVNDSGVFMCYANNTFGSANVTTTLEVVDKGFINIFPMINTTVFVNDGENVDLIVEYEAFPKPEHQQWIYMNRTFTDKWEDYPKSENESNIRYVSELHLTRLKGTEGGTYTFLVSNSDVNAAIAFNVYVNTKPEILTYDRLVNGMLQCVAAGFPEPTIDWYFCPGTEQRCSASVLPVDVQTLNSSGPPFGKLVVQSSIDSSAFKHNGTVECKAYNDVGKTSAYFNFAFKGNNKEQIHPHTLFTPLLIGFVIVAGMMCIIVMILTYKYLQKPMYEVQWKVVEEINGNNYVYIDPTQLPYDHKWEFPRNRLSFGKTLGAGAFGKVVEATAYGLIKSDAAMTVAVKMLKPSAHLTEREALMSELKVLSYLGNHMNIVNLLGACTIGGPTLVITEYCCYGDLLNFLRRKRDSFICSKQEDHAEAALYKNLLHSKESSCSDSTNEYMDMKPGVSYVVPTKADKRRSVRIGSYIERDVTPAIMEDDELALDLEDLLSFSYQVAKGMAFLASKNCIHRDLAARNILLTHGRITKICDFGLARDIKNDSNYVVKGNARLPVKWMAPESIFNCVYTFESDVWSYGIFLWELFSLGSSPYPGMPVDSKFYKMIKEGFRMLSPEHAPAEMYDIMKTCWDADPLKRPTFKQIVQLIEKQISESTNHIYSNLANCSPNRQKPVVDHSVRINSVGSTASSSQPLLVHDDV
T2 sequence (P10721 26-976 T670I limits assumed): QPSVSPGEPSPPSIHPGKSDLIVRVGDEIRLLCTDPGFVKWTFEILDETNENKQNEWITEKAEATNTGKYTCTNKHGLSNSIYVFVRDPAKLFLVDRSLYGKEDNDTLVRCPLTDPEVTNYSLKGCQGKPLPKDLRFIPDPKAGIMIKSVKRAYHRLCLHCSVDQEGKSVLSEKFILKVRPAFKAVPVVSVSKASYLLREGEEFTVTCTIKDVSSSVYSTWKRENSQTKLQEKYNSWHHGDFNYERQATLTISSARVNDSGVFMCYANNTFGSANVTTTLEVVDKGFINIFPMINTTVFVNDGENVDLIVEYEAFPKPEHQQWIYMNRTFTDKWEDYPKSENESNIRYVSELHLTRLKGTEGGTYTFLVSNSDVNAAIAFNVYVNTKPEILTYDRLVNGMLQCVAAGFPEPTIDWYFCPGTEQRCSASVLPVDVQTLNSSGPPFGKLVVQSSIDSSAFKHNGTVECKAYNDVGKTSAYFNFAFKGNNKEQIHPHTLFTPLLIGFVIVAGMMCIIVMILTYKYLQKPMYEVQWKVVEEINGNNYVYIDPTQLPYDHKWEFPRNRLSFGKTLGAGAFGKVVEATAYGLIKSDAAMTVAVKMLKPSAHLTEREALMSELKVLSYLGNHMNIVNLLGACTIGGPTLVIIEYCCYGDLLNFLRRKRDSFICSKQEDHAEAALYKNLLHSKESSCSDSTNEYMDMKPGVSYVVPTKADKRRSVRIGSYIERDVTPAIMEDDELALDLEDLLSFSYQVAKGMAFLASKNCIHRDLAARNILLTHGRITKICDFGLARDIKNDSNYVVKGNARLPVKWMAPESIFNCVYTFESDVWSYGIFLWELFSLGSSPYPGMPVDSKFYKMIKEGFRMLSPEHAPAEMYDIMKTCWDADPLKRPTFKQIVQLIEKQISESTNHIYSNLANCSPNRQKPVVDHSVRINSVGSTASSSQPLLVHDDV
Chain of Platelet-derived growth factor receptor beta (Homo sapiens) (P09619 whole entry, the tested form may be a part): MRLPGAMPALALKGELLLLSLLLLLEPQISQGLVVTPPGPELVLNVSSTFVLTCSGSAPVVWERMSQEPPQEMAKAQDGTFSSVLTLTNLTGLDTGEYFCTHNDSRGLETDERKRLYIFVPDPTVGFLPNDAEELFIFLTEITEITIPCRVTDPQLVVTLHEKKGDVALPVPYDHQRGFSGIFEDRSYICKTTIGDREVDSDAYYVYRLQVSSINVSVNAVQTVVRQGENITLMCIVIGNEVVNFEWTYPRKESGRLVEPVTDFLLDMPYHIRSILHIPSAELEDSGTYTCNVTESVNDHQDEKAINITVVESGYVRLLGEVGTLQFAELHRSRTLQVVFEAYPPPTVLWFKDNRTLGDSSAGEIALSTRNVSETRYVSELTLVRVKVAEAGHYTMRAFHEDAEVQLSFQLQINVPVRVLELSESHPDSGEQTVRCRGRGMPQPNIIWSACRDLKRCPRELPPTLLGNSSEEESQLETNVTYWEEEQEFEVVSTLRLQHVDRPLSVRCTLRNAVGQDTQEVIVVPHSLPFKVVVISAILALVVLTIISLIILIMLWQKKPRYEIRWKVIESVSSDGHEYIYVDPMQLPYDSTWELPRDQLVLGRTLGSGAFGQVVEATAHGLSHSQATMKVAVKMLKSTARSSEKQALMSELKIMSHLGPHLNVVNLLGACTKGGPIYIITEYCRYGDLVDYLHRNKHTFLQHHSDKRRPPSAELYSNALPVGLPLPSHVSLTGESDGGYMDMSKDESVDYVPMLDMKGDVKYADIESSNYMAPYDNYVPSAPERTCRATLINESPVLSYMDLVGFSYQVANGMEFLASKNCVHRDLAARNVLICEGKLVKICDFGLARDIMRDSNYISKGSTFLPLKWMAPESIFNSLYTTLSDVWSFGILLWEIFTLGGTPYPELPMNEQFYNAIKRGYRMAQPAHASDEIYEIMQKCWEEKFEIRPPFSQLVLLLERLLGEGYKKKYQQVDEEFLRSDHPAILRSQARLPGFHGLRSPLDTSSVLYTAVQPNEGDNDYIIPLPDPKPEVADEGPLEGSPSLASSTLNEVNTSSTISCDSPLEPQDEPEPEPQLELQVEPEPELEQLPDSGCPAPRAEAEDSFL
Chain of Serine/threonine-protein kinase 10 (Homo sapiens) (O94804 whole entry, looked up): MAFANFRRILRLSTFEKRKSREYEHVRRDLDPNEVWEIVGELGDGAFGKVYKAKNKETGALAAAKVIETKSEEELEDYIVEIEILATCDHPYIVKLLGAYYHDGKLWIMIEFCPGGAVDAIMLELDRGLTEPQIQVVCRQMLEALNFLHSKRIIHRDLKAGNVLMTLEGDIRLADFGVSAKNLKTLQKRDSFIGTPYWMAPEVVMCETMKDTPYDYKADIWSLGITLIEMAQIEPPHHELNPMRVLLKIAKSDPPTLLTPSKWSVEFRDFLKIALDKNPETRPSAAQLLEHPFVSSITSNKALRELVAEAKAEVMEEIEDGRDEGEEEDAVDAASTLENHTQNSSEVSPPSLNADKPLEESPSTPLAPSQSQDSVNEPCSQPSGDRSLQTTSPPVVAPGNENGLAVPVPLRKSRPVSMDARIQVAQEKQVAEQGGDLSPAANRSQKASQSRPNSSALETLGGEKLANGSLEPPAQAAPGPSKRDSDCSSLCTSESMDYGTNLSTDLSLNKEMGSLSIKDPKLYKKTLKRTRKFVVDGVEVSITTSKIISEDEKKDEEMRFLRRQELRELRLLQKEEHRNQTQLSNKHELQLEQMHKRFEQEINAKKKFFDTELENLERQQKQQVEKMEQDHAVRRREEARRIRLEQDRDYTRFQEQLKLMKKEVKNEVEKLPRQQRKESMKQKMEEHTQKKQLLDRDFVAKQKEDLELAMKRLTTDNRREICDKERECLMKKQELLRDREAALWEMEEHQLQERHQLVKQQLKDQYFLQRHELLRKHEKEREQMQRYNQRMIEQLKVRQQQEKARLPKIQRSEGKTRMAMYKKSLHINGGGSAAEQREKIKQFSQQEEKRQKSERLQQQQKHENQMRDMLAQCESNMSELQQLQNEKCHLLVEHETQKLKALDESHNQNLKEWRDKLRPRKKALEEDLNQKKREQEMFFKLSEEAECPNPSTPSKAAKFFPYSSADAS
Chain of Mast/stem cell growth factor receptor Kit (Homo sapiens), P10721 [T670I] (P10721 whole entry T670I): as the sequence (P10721 whole entry) above, with T670I counted along it
Chain of Mast/stem cell growth factor receptor Kit (Homo sapiens), P10721 [V559D,V654A] (P10721 whole entry V559D/V654A, the tested form may be a part): as the sequence (P10721 whole entry) above, with V559D, V654A counted along it
Chain of Cyclin-dependent kinase-like 3 (Homo sapiens) (Q8IVW4 whole entry, looked up): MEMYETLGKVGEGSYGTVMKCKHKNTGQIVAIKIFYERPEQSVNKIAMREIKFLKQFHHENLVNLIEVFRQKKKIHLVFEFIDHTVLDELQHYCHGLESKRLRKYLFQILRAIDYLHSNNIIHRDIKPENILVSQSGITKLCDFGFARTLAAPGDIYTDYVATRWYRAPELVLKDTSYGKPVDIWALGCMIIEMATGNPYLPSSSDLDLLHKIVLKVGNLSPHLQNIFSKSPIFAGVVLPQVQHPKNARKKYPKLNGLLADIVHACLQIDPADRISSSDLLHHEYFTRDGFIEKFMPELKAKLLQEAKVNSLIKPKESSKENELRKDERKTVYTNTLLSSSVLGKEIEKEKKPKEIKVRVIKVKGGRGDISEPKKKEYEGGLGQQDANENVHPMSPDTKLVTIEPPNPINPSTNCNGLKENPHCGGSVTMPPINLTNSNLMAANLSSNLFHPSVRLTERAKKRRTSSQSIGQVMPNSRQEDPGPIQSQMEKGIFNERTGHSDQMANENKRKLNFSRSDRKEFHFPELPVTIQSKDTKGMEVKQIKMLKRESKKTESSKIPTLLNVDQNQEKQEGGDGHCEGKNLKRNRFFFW

**Q.** With CCC(=O)NCC1CCN(c2ccc(NC(=O)Nc3cccc(Oc4ccnc5cc(OC)c(OC)cc45)c3)cc2C(F)(F)F)CC1 as the molecule, how does the half-life [1] read?
**A.** 2.04 h

**Q.** And the GI50 at 72 h [2]?
**A.** > 10 µM

**Q.** And the GI50 [3]?
**A.** 0.36 µM

**Q.** What about the Ratio IC50 [4] of the same molecule?
**A.** 7

**Q.** What about the Ratio IC50 [5] of the same molecule?
**A.** 300

**Q.** And the Activity [6]?
**A.** 0.3%

**Q.** What about the Activity [7] of the same molecule?
**A.** 0.35%

**Q.** What about the Activity [8] of the same molecule?
**A.** 0%

**Q.** And the GI50 [9]?
**A.** 0.12 µM

**Q.** What about the GI50 [10] of the same molecule?
**A.** 0.005 µM

**Q.** What about the inhibition [11] of the same molecule?
**A.** Active

**Q.** And the inhibition [12]?
**A.** Active

**Q.** What about the EC50 [13] of the same molecule?
**A.** < 0.1 µM

**Q.** And the EC50 [14]?
**A.** < 0.1 µM

**Q.** And the EC50 [15]?
**A.** < 0.1 µM

**Q.** And the EC50 [16]?
**A.** < 0.1 µM

**Q.** And the EC50 [17]?
**A.** < 0.1 µM

**Q.** What about the Activity [18] of the same molecule?
**A.** Active

**Q.** And the Activity [19]?
**A.** Dose-dependent effect

**Q.** And the Activity [20]?
**A.** Active

**Q.** What about the AUCt [21] of the same molecule?
**A.** 0.377 µg·h/mL

**Q.** And the Vd [22]?
**A.** 7.91 L/kg

**Q.** What about the clearance [23] of the same molecule?
**A.** 2.76 L/h/kg

**Q.** What about the solubility [24] of the same molecule?
**A.** 78 µM (≈ 50.8 µg/mL)

**Q.** What about the inhibition in vivo at 25 mg/kg [25] of the same molecule?
**A.** 18.3%

**Q.** And the inhibition in vivo at 50 mg/kg/day [26]?
**A.** 37.1%

**Q.** What about the Ratio IC50 [27] of the same molecule?
**A.** 10
